Activity calls are given as the source filed them. Where only a bound is given, the exact number is not on record here.

The term IC50 denotes the point on the concentration scale where inhibition reaches its midpoint. By GI50 is commonly meant the concentration that inhibits growth by half. Low values mean greater sensitivity of the cells, high ones lower sensitivity of the cells. In general, inhibition refers to the change of the read-out against control, counted positive when it falls.

The target in assay [1] is T1, Insulin receptor (Homo sapiens, UniProt P06213). Briefly: Inhibition of INSR assessed as [33Pi] incorporation by microplate scintillation counting in presence of 1 uM ATP. An outline of the steps: (§1)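 Substrates: Poly(Glu,Tyr)4:1 for VEGFR2; Poly(Glu,Tyr) or Poly(Ala,Glu,Lys,Tyr) for INS-R; RBER-CHKtide or casein for PLK1. Incubated 30 °C, 80 min, stopped with 2% H3PO4. Singlicate; activity referenced to no-enzyme and no-inhibitor controls.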

The test system of another assay is UACC-257. Briefly: Growth inhibition of human UACC257 cells after 48 hrs by sulforhodamine B assay. It counts as functional. The note with it: UACC-257, 48 h. Put shortly:
(§2)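 NCI SRB assay with five drug concentrations, top concentration 100 μM, 48 h exposure at 37 °C in RPMI 1640/5% FBS. GI50 is the concentration giving [(Ti−Tz)/(C−Tz)]×100 = 50. Values are means of two independent runs on different dates, each run in duplicate.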
A general note: Sulforhodamine B stains cellular protein and so reports cell mass.

Assay [2] has as its target T2, Vascular endothelial growth factor receptor 2 (Homo sapiens, UniProt P35968). Briefly: Inhibition of VEGFR2 in HUE cells assessed as inhibition of VEGF-induced autophosphorylation treated for 90 mins before VEGF challenge by ELISA. It counts as cell-based. (An ELISA detects its analyte on a solid surface through an enzyme-linked reagent.)
In a further assay the test system is IGROV-1. Briefly: Growth inhibition of human IGROV1 cells after 48 hrs by sulforhodamine B assay. As to conditions: IGROV-1, 48 h. It counts as functional. Put shortly: as §2
The subject of another assay is HUVEC. Briefly: Inhibition of angiogenesis in HUVEC assessed as inhibition of VEGF-induced sprout growth from cellular spheroids after 24 hrs. It counts as functional, cell-based. As to conditions: Homo sapiens. Put shortly:
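Spheroids of 500 primary HUVEC formed overnight in hanging drops, then embedded in collagen gel. Compound added with VEGF-A at 25 ng/mL final, incubated 37 °C for 24 h, then fixed in 4% paraformaldehyde. Cumulative sprout length measured by image analysis; the mean of 10 random spheroids counts as one data point. IC50 from curve fitting.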

The test system of a further assay is CAKI-1. Briefly: Growth inhibition of human Caki1 cells after 48 hrs by sulforhodamine B assay. It counts as functional. The note with it: CAKI-1, 48 h. Put shortly:
as §2

In assay [3] the target is T3, Serine/threonine-protein kinase PLK1 (Homo sapiens, UniProt P53350). Briefly: Inhibition of PLK1 assessed as [33Pi] incorporation by microplate scintillation counting in presence of 1 uM ATP.
In another assay the test system is NCI60. Briefly: Antiproliferative activity against human NCI60 cells at 10 uM after 48 hrs by sulforhodamine B assay. It counts as functional, cell-based. An outline of the steps: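 NCI 60-cell-line prescreen with compound given once at 10 μM. Cells grown in RPMI 1640 with 5% FBS and 2 mM L-glutamine, plated 24 h before dosing, then exposed 48 h at 37 °C. Fixed with cold TCA, stained with SRB, absorbance read at 515 nm, and percent growth taken relative to time-zero and control wells.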

Assay [4] deals with T2, Vascular endothelial growth factor receptor 2. Briefly: Inhibition of VEGFR2 assessed as [33Pi] incorporation by microplate scintillation counting in presence of 1 uM ATP. Put shortly: as §1
For assay [5] the target is unchanged. As to conditions: HUE, 10 uM.
Assay [6] concerns the target T1, Insulin receptor. Briefly: Inhibition of INSR assessed as [33Pi] incorporation at 10 uM by microplate scintillation counting in presence of 1 uM ATP. Put shortly:
as §1

Assay [7] addresses T2, Vascular endothelial growth factor receptor 2. Briefly: Inhibition of VEGFR2 assessed as [33Pi] incorporation at 10 uM by microplate scintillation counting in presence of 1 uM ATP. Put shortly:
as §1

Assay [8] deals with T3, Serine/threonine-protein kinase PLK1. Briefly: Inhibition of PLK1 assessed as [33Pi] incorporation at 10 uM by microplate scintillation counting in presence of 1 uM ATP. An outline of the steps:
as §1

T1 sequence (P06213 28-758 limits assumed): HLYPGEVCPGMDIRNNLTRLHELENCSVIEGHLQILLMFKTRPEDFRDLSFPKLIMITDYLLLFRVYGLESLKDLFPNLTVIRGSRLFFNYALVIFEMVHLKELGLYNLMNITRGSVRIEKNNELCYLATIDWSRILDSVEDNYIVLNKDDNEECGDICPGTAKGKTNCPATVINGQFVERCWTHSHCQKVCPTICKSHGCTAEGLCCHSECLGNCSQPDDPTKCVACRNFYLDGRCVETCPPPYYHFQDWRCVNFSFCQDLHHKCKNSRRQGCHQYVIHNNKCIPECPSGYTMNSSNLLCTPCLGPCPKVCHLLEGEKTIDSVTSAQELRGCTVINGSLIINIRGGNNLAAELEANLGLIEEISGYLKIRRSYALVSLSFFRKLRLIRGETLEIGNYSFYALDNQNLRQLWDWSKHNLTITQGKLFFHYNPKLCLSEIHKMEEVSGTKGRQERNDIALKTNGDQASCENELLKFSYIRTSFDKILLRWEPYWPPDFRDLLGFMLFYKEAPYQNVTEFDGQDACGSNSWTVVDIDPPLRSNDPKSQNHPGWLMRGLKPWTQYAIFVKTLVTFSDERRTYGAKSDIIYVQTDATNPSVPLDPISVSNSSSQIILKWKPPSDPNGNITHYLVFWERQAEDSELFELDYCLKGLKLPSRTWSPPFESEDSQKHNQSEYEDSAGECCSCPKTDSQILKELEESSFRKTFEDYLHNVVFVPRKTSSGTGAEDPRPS
T1 sequence (P06213 763-1382 limits assumed): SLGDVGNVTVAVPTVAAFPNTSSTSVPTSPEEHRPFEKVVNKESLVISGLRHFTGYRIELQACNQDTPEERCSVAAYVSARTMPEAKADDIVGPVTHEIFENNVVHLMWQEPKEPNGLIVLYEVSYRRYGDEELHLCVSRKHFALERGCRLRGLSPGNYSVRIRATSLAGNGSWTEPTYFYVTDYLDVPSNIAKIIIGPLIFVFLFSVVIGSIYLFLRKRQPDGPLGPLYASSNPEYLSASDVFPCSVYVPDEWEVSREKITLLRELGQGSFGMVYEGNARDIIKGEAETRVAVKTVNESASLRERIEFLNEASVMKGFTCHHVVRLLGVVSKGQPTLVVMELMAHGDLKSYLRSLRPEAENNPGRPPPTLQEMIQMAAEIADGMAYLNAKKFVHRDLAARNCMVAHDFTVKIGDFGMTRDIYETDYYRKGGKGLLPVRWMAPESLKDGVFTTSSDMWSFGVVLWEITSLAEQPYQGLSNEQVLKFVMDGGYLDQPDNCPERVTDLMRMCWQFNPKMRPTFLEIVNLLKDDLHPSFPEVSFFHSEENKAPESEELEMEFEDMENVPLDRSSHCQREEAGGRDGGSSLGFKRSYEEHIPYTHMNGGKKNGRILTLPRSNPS
T2 sequence (P35968 whole entry): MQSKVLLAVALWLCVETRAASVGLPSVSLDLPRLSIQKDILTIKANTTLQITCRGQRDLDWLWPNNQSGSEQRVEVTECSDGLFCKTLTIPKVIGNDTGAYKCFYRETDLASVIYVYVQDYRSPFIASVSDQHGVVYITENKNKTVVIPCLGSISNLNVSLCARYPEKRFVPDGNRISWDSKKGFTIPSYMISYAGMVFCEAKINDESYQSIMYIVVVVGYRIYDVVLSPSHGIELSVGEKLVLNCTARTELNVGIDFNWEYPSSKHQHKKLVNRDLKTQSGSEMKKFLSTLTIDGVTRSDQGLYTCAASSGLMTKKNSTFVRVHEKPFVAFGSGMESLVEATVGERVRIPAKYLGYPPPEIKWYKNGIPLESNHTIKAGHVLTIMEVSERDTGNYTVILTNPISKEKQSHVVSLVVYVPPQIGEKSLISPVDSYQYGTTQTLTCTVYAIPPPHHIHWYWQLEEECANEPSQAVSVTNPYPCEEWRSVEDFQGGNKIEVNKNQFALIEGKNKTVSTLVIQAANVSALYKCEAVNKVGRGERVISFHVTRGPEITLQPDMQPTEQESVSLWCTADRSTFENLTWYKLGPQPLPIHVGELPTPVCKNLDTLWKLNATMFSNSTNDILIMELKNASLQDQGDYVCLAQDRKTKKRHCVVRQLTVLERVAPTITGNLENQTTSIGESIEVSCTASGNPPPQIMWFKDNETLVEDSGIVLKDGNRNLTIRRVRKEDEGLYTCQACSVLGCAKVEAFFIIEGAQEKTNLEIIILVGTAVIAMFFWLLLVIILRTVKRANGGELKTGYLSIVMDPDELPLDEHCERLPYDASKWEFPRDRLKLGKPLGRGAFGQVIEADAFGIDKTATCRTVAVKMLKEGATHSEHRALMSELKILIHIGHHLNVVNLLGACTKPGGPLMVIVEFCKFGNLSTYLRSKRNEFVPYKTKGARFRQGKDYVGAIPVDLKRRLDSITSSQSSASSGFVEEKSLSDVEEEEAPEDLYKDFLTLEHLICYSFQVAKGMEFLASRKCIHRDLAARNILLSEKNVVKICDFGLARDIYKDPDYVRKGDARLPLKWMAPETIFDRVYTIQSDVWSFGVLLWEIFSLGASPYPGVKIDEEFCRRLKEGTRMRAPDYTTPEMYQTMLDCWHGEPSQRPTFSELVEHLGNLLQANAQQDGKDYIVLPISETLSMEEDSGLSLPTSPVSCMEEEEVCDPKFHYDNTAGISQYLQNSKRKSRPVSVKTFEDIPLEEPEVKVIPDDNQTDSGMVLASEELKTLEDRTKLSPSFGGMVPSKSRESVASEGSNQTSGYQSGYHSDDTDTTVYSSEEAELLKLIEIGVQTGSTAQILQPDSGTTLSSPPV
T3 sequence (P53350 whole entry): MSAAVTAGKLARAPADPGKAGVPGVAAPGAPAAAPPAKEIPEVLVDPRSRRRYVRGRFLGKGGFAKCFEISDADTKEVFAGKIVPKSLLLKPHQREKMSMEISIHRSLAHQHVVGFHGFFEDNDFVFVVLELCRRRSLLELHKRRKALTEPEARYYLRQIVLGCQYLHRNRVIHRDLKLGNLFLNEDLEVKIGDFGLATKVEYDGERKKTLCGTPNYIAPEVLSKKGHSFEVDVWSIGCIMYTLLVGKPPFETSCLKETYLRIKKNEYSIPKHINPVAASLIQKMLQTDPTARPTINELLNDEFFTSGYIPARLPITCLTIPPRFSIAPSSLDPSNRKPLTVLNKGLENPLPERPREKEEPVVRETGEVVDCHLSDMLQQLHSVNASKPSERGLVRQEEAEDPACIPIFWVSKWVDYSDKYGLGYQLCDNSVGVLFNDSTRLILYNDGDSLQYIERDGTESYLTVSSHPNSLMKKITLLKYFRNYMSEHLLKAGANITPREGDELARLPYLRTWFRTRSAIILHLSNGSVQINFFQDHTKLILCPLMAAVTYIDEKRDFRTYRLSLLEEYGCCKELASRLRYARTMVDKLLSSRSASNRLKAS

As to `CCOc1ccc(Nc2ncc3c(n2)-c2ccc(OC)cc2NC(=O)C3)cc1`, the IC50 at Insulin receptor [1] was more than 100000 nM; in [2], 290 nM; with HUVEC it was 1100 nM; in assay [3], 7300 nM; in assay [4] it was 52 nM. Moreover, the GI50 in the assay with UACC-257 was 55000 nM; with IGROV-1, 230 nM; in the assay on CAKI-1, 390 nM. In addition, the result with NCI60 was Active.
In the case of `O=C1Cc2cnc(Nc3ccc(O)c(Cl)c3)nc2-c2cnccc2N1`, the half-inhibitory concentration (IC50) on Insulin receptor [1] is more than 100000 nM; in assay [3], 1400 nM; in assay [4] it was 87 nM. Also, the result with NCI60 was Active. Moreover, the inhibition entry in assay [5] is “inactive”.
With `CCOc1ccc(Nc2ncc3c(n2)-c2ccccc2NC(=O)C3)cc1`, the IC50 is more than 100000 nM at Insulin receptor [1], more than 100000 nM in assay [3] and 130 nM in [4]. The concentration for 50% growth inhibition (GI50) with UACC-257 is 27000 nM; in the assay with IGROV-1, 380 nM; in the assay with CAKI-1, 750 nM. The result with NCI60 was Active.
Take `O=C1Cc2cnc(Nc3ccc(O)c(Cl)c3)nc2-c2ccccc2N1`: the half-maximal inhibitory concentration (IC50) at Insulin receptor [1] came out at 84000 nM; in assay [2] it was 9600 nM; in [3], 9300 nM; in [4], 35 nM. For the same compound, the GI50 with UACC-257 turned out to be 39000 nM; in the assay on CAKI-1 it was 4700 nM. Besides, the outcome in the assay on NCI60 was Active.
For `COc1ccc2c(c1)NC(=O)Cc1cnc(Nc3ccc(O)c(Cl)c3)nc1-2`, the 50% inhibitory concentration (IC50) at Insulin receptor [1] was more than 100000 nM; in assay [2], 430 nM; in the assay on HUVEC, 1200 nM; in assay [3], 360 nM; in assay [4], 11 nM. Also, the outcome in the assay with NCI60 was Active.
As for `COc1ccc(Nc2ncc3c(n2)-c2ccccc2NC(=O)C3)cc1`, the IC50 turned out to be 99000 nM on Insulin receptor [1], 47000 nM in [3] and 95 nM in assay [4]. Besides, the GI50 was found to be 61000 nM in the assay with UACC-257, 410 nM in the assay on IGROV-1 and 510 nM in the assay with CAKI-1. Also, the result in the assay on NCI60 was Active.
As to `CCOc1ccc(Nc2ncc3c(n2)-c2cnccc2NC(=O)C3)cc1`, the half-inhibitory concentration (IC50) is more than 100000 nM on Insulin receptor [1], 18600 nM in assay [2], 1700 nM in assay [3] and 99 nM in assay [4]. Besides, the values for the 50% growth inhibitory concentration (GI50) in the assay on UACC-257, in the assay on IGROV-1 and in the assay on CAKI-1 were more than 100000 nM, 400 nM and 160 nM, respectively. Besides, the result in the assay with NCI60 was Active.
As for `COc1ccc(Nc2ncc3c(n2)-c2ccccc2NC(=O)C3)cc1O`, the 50% inhibitory concentration (IC50) was 24000 nM on Insulin receptor [1], 2400 nM in assay [2], 5700 nM in assay [3] and 73 nM in assay [4]. For the same compound, the concentration for 50% growth inhibition (GI50) in the assay on UACC-257 came out at 19000 nM; in the assay with IGROV-1 it was 250 nM; in the assay with CAKI-1, 150 nM. In addition, the result in the assay with NCI60 was Active.
With `O=C1Cc2cnc(Nc3ccc(O)cc3)nc2-c2ccccc2N1`, the results for the IC50 (at Insulin receptor [1]; in assay [3]; in assay [4]) were more than 100000 nM, more than 100000 nM and 80 nM, respectively. The GI50 in the assay with UACC-257 is more than 100000 nM; in the assay with IGROV-1, 3000 nM; in the assay on CAKI-1 it was 2600 nM. Moreover, the result in the assay with NCI60 was Active.
For the compound `O=C1Cc2cnc3ncnn3c2-c2ccccc2N1`, the inhibition (at Insulin receptor [6]; in assay [7]; in assay [8]) was less than 30% throughout. Moreover, the outcome with NCI60 was Active.

Values taken from ChEMBL document CHEMBL1157616, “Identification of 2-anilino-9-methoxy-5,7-dihydro-6H-pyrimido[5,4-d][1]benzazepin-6-ones as dual PLK1/VEGF-R2 kinase inhibitor chemotypes by structure-based lead generation” (J Med Chem, 2010).
